# Test results as given in ChEMBL document CHEMBL1649531, “In vitro activity of garenoxacin against Streptococcus pneumoniae mutants with characterized resistance mechanisms” (2009).
# Key:
# Assay type in all cases: functional
# Streptococcus pneumoniae [1] = assay: Antibacterial activity against Streptococcus pneumoniae S004 assessed as resistant isolates with ParC79 mutation in quinolone resistance-determining regions
# In short: (§1)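 Up to eight colonies per plate were grown individually, and genomic DNA was screened for ParC Ser79/Asp83 and GyrA Ser81/Gly85 changes by PCR-melting curve analysis with labelled hybridization probes. Sequences were confirmed by direct sequencing.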
# Streptococcus pneumoniae [2] = assay: Antibacterial activity against Streptococcus pneumoniae D001
# Streptococcus pneumoniae [3] = assay: Antibacterial activity against Streptococcus pneumoniae D001 assessed as resistant isolates with GyrA81 mutation in quinolone resistance-determining regions; in short: as §1
# Streptococcus pneumoniae [4] = assay: Antibacterial activity against Streptococcus pneumoniae S001 assessed as resistant isolates with GyrA81 mutation in quinolone resistance-determining regions; in short: as §1
# Streptococcus pneumoniae [5] = assay: Antibacterial activity against Streptococcus pneumoniae S004 assessed as resistant isolates with GyrA85 mutation in quinolone resistance-determining regions; in short: as §1
# Streptococcus pneumoniae [6] = assay: Antibacterial activity against Streptococcus pneumoniae S001 assessed as resistant isolates with GyrA85 mutation in quinolone resistance-determining regions; in short: as §1
# Streptococcus pneumoniae [7] = assay: Antibacterial activity against Streptococcus pneumoniae S004 harboring wild-type parC and gyrA Gly85Asn mutant genes
# Streptococcus pneumoniae [8] = assay: Antibacterial activity against Streptococcus pneumoniae S001 harboring parC Asp83Asn mutant and wild-type gyrA genes assessed as mutation prevention concentration after 48 hrs
# In short: (§2)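 A 200 μl culture at 10 log10 CFU/ml was spread on Mueller-Hinton II agar with 5% sheep blood containing drug at a range of concentrations, then incubated at 37°C in 5% CO2. MPC was taken as the lowest concentration preventing colony formation after 48 h. Determinations were done in duplicate.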
# Streptococcus pneumoniae [9] = assay: Antibacterial activity against Streptococcus pneumoniae S001 harboring parC Asp83Asn mutant and wild-type gyrA genes
# Streptococcus pneumoniae [10] = assay: Antibacterial activity against Streptococcus pneumoniae S002 assessed as resistant isolates with GyrA85 mutation in quinolone resistance-determining regions; in short: as §1
# Streptococcus pneumoniae [11] = assay: Antibacterial activity against Streptococcus pneumoniae D002 assessed as resistant isolates with GyrA85 mutation in quinolone resistance-determining regions; in short: as §1
# Streptococcus pneumoniae [12] = assay: Antibacterial activity against Streptococcus pneumoniae S001 assessed as resistant isolates with ParC79 mutation in quinolone resistance-determining regions; in short: as §1
# Streptococcus pneumoniae [13] = assay: Antibacterial activity against Streptococcus pneumoniae W001 assessed as resistant isolates with ParC79 mutation in quinolone resistance-determining regions; in short: as §1
# Streptococcus pneumoniae [14] = assay: Antibacterial activity against Streptococcus pneumoniae W001 assessed as resistant isolates with ParC83 mutation in quinolone resistance-determining regions; in short: as §1
# Streptococcus pneumoniae [15] = assay: Antibacterial activity against Streptococcus pneumoniae D001 harboring parC Ser79Phe and gyrA Gly85Lys mutant genes
# Streptococcus pneumoniae [16] = assay: Antibacterial activity against Streptococcus pneumoniae W001 harboring wild-type parC and gyrA genes assessed as mutation prevention concentration after 48 hrs; in short: as §2
# Streptococcus pneumoniae [17] = assay: Antibacterial activity against Streptococcus pneumoniae W001
# Streptococcus pneumoniae [18] = assay: Antibacterial activity against Streptococcus pneumoniae W002 assessed as resistant isolates with GyrA81 mutation in quinolone resistance-determining regions; in short: as §1
# Streptococcus pneumoniae [19] = assay: Antibacterial activity against Streptococcus pneumoniae S002 harboring parC Ser79Phe mutant and wild-type gyrA genes
# Streptococcus pneumoniae [20] = assay: Antibacterial activity against Streptococcus pneumoniae W001 assessed as resistant isolates with GyrA81 mutation in quinolone resistance-determining regions; in short: as §1
# Streptococcus pneumoniae [21] = assay: Antibacterial activity against Streptococcus pneumoniae S003 assessed as resistant isolates with GyrA85 mutation in quinolone resistance-determining regions; in short: as §1
# Streptococcus pneumoniae [22] = assay: Antibacterial activity against Streptococcus pneumoniae W002 harboring wild-type parC and gyrA genes
# Streptococcus pneumoniae [23] = assay: Antibacterial activity against Streptococcus pneumoniae S004 harboring wild-type parC and gyrA Gly85Asn mutant genes assessed as mutation prevention concentration after 48 hrs; in short: as §2
# Streptococcus pneumoniae [24] = assay: Antibacterial activity against Streptococcus pneumoniae S003
# Streptococcus pneumoniae [25] = assay: Antibacterial activity against Streptococcus pneumoniae D002 harboring parC Ser79Phe and gyrA Ser81Phe mutant genes assessed as mutation prevention concentration after 48 hrs; in short: as §2
# Streptococcus pneumoniae [26] = assay: Antibacterial activity against Streptococcus pneumoniae S001
# Streptococcus pneumoniae [27] = assay: Antibacterial activity against Streptococcus pneumoniae D002
# Streptococcus pneumoniae [28] = assay: Antibacterial activity against Streptococcus pneumoniae W001 harboring wild-type parC and gyrA genes
# Streptococcus pneumoniae [29] = assay: Antibacterial activity against Streptococcus pneumoniae S002 assessed as resistant isolates with GyrA81 mutation in quinolone resistance-determining regions; in short: as §1
# Streptococcus pneumoniae [30] = assay: Antibacterial activity against Streptococcus pneumoniae S002 harboring parC Ser79Phe mutant and wild-type gyrA genes assessed as mutation prevention concentration after 48 hrs; in short: as §2
# Streptococcus pneumoniae [31] = assay: Antibacterial activity against Streptococcus pneumoniae S002
# Streptococcus pneumoniae [32] = assay: Antibacterial activity against Streptococcus pneumoniae W002 assessed as resistant isolates with ParC79 mutation in quinolone resistance-determining regions; in short: as §1
# Streptococcus pneumoniae [33] = assay: Antibacterial activity against Streptococcus pneumoniae D001 harboring parC Ser79Phe and gyrA Gly85Lys mutant genes assessed as mutation prevention concentration after 48 hrs; in short: as §2
# Streptococcus pneumoniae [34] = assay: Antibacterial activity against Streptococcus pneumoniae W002
# Streptococcus pneumoniae [35] = assay: Antibacterial activity against Streptococcus pneumoniae W002 harboring wild-type parC and gyrA genes assessed as mutation prevention concentration after 48 hrs; in short: as §2
# Streptococcus pneumoniae [36] = assay: Antibacterial activity against Streptococcus pneumoniae S003 harboring wild-type parC and gyrA Ser81Phe mutant genes
# Streptococcus pneumoniae [37] = assay: Antibacterial activity against Streptococcus pneumoniae W002 assessed as resistant isolates with GyrA85 mutation in quinolone resistance-determining regions; in short: as §1
# Streptococcus pneumoniae [38] = assay: Antibacterial activity against Streptococcus pneumoniae S003 assessed as resistant isolates with ParC83 mutation in quinolone resistance-determining regions; in short: as §1
# Streptococcus pneumoniae [39] = assay: Antibacterial activity against Streptococcus pneumoniae W002 assessed as resistant isolates with ParC83 mutation in quinolone resistance-determining regions; in short: as §1
# Streptococcus pneumoniae [40] = assay: Antibacterial activity against Streptococcus pneumoniae S004 assessed as resistant isolates with ParC83 mutation in quinolone resistance-determining regions; in short: as §1
# Streptococcus pneumoniae [41] = assay: Antibacterial activity against Streptococcus pneumoniae S004
# Streptococcus pneumoniae [42] = assay: Antibacterial activity against Streptococcus pneumoniae W001 assessed as resistant isolates with GyrA85 mutation in quinolone resistance-determining regions; in short: as §1
# Streptococcus pneumoniae [43] = assay: Antibacterial activity against Streptococcus pneumoniae D002 assessed as resistant isolates with ParC83 mutation in quinolone resistance-determining regions; in short: as §1
# Streptococcus pneumoniae [44] = assay: Antibacterial activity against Streptococcus pneumoniae S002 assessed as resistant isolates with ParC83 mutation in quinolone resistance-determining regions; in short: as §1
# Streptococcus pneumoniae [45] = assay: Antibacterial activity against Streptococcus pneumoniae S003 assessed as resistant isolates with ParC79 mutation in quinolone resistance-determining regions; in short: as §1
# Streptococcus pneumoniae [46] = assay: Antibacterial activity against Streptococcus pneumoniae S003 harboring wild-type parC and gyrA Ser81Phe mutant genes assessed as mutation prevention concentration after 48 hrs; in short: as §2
# Streptococcus pneumoniae [47] = assay: Antibacterial activity against Streptococcus pneumoniae D002 harboring parC Ser79Phe and gyrA Ser81Phe mutant genes
smiles,measurement,setting,value
C[C@H]1NCc2cc(-c3ccc4c(=O)c(C(=O)O)cn(C5CC5)c4c3OC(F)F)ccc21 [GARENOXACIN],Activity,Streptococcus pneumoniae [1],56%
same,MIC,Streptococcus pneumoniae [2],0.25 µg/mL
same,Activity,Streptococcus pneumoniae [3],70%
same,Activity,Streptococcus pneumoniae [4],77%
same,Activity,Streptococcus pneumoniae [5],0%
same,Activity,Streptococcus pneumoniae [6],0%
same,MIC,Streptococcus pneumoniae [7],0.06 µg/mL
same,Activity,Streptococcus pneumoniae [8],1 µg/mL
same,MIC,Streptococcus pneumoniae [9],0.03 µg/mL
same,Activity,Streptococcus pneumoniae [10],9%
same,Activity,Streptococcus pneumoniae [11],50%
same,Activity,Streptococcus pneumoniae [12],0%
same,Activity,Streptococcus pneumoniae [13],0%
same,Activity,Streptococcus pneumoniae [14],0%
same,MIC,Streptococcus pneumoniae [15],0.25 µg/mL
same,Activity,Streptococcus pneumoniae [16],0.12 µg/mL
same,MIC,Streptococcus pneumoniae [17],0.015 µg/mL
same,Activity,Streptococcus pneumoniae [18],67%
same,MIC,Streptococcus pneumoniae [19],0.06 µg/mL
same,Activity,Streptococcus pneumoniae [20],50%
same,Activity,Streptococcus pneumoniae [21],0%
same,MIC,Streptococcus pneumoniae [22],0.015 µg/mL
same,Activity,Streptococcus pneumoniae [23],2 µg/mL
same,MIC,Streptococcus pneumoniae [24],0.06 µg/mL
same,Activity,Streptococcus pneumoniae [25],4 µg/mL
same,MIC,Streptococcus pneumoniae [26],0.03 µg/mL
same,MIC,Streptococcus pneumoniae [27],0.5 µg/mL
same,MIC,Streptococcus pneumoniae [28],0.015 µg/mL
same,Activity,Streptococcus pneumoniae [29],48%
same,Activity,Streptococcus pneumoniae [30],1 µg/mL
same,MIC,Streptococcus pneumoniae [31],0.06 µg/mL
same,Activity,Streptococcus pneumoniae [32],0%
same,Activity,Streptococcus pneumoniae [33],4 µg/mL
same,MIC,Streptococcus pneumoniae [34],0.015 µg/mL
same,Activity,Streptococcus pneumoniae [35],0.12 µg/mL
same,MIC,Streptococcus pneumoniae [36],0.06 µg/mL
same,Activity,Streptococcus pneumoniae [37],0%
same,Activity,Streptococcus pneumoniae [38],0%
same,Activity,Streptococcus pneumoniae [39],0%
same,Activity,Streptococcus pneumoniae [40],0%
same,MIC,Streptococcus pneumoniae [41],0.06 µg/mL
same,Activity,Streptococcus pneumoniae [42],12%
same,Activity,Streptococcus pneumoniae [43],21%
same,Activity,Streptococcus pneumoniae [44],0%
same,Activity,Streptococcus pneumoniae [45],65%
same,Activity,Streptococcus pneumoniae [46],2 µg/mL
same,MIC,Streptococcus pneumoniae [47],0.5 µg/mL
COc1c(N2C[C@@H]3CCCN[C@@H]3C2)c(F)cc2c(=O)c(C(=O)O)cn(C3CC3)c12 [MOXIFLOXACIN],MIC,Streptococcus pneumoniae [7],0.12 µg/mL
same,MIC,Streptococcus pneumoniae [15],4 µg/mL
same,Activity,Streptococcus pneumoniae [16],0.5 µg/mL
same,MIC,Streptococcus pneumoniae [22],0.06 µg/mL
same,Activity,Streptococcus pneumoniae [23],4 µg/mL
same,Activity,Streptococcus pneumoniae [25],16 µg/mL
same,MIC,Streptococcus pneumoniae [28],0.06 µg/mL
same,Activity,Streptococcus pneumoniae [33],16 µg/mL
same,Activity,Streptococcus pneumoniae [35],0.5 µg/mL
same,MIC,Streptococcus pneumoniae [36],0.06 µg/mL
same,Activity,Streptococcus pneumoniae [46],4 µg/mL
same,MIC,Streptococcus pneumoniae [47],4 µg/mL
O=C(O)c1cn(C2CC2)c2cc(N3CCNCC3)c(F)cc2c1=O [CIPROFLOXACIN],Activity,Streptococcus pneumoniae [8],128 µg/mL
same,MIC,Streptococcus pneumoniae [15],32 µg/mL
same,Activity,Streptococcus pneumoniae [16],8 µg/mL
same,MIC,Streptococcus pneumoniae [22],0.25 µg/mL
same,Activity,Streptococcus pneumoniae [23],64 µg/mL
same,Activity,Streptococcus pneumoniae [25],256 µg/mL
same,Activity,Streptococcus pneumoniae [30],128 µg/mL
same,Activity,Streptococcus pneumoniae [33],256 µg/mL
same,Activity,Streptococcus pneumoniae [35],8 µg/mL
same,Activity,Streptococcus pneumoniae [46],64 µg/mL
same,MIC,Streptococcus pneumoniae [47],8 µg/mL
